Variants at the floor of the assay were thinned out.

The values that follow come from the RNAGym collection of RNA variant scans (doi:10.1101/gad.245936.114).

B1: tRNA (parent)
chain: CUCUCGGUAGCCAAGUUGGUUUAAGGCGCAAGACUUUAAUUUAUCACUACGAAAUCUUGAGAUCGGGCGUUCGACUCGCCCCCGGGAGAUUUUUUCCUCGAGCAA

In the series the parent is B1. Briefly: nonsense suppression (GFP-seq) (ratio to wild type); higher = more function; SUP4oc tRNA, yeast GFP reporter sort-seq. A digest of the protocol:
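Nonsense suppression (GFPSEQ) is the median GFP/RFP ratio of each sorting bin, weighted by the variant's estimated share of cells in that bin and expressed relative to the unmutated parent tRNA. Yeast strains carried genome-integrated variants of an ochre-suppressor tRNA from a library with ~3% random mutations, plus a galactose-driven GFP ochre reporter and RFP, and were grown in raffinose/galactose medium containing 80 mg/L adenine. Cells were sorted into GFP/RFP bins, each bin was Illumina-sequenced (phred ≥30), and variants were kept only with ≥100 reads and ≥30 cells.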
On to A30C U58G, for which the nonsense suppression worked out at 1.02.
Consider G28C U55C, for which the nonsense suppression was found to be 0.183.
To G28C U55G belongs at most 0.026; to A30U A31U C80A, at most 0.026; to C29U G67C, at most 0.026.
To G28A A54C belongs 0.878; to G28A A54U, 1.1; to C27A U55C, 0.0902.
As for G26U G28U, the figure is at most 0.026; as for G28U A33U, at most 0.026.
A30G G78A: the nonsense suppression came out at 0.101.
To G28C U71C belongs 0.112.
As to C27U G65U, the nonsense suppression was at most 0.026.
C27U G65A: the nonsense suppression amounted to 0.0374.
As to G28A G78C, the nonsense suppression came out at 0.0938.
For A31G C77A, the nonsense suppression was at most 0.026.
As for C27G A74C G86A, the nonsense suppression is at most 0.026.
Regarding C29U G73A, the nonsense suppression came to 0.238.
Turning to G28A C68U, the nonsense suppression stood at 1.17.
A31C C72G G78U: the nonsense suppression is at most 0.026.
As for C27G A31G A54U U70C G84A, the figure is at most 0.026; as for A31G A33G U55C G61A, 0.727; as for C29U G61A, 0.83.
In the case of C29U G61C, the nonsense suppression came to 0.0261.
For the variant C29U G61U, the nonsense suppression was 0.754.
For the variant A30G A54C, the nonsense suppression came to 0.077.
A30G A54U: the nonsense suppression was found to be 1.2.
As to C27G G66U, the nonsense suppression was at most 0.026.
Regarding G28U U76A, the nonsense suppression is at most 0.026.
As for C29G G59A C80G, the figure is at most 0.026; as for G28C A60C, 0.235.
With A30G C72G, the nonsense suppression came out at 0.0409.
As for G26U C27G A30G U57G C64U G65C, the figure is at most 0.026; as for A30U C81A, 0.0383.
Take G28A C29U: the nonsense suppression was found to be 1.15.
On to A30U A60U C68U, for which the nonsense suppression was 0.0354.
As for C29G G86A, the nonsense suppression is at most 0.026.
As for A30U G69C C72U, the nonsense suppression was at most 0.026.
Take G28U A54U: the nonsense suppression is at most 0.026.
Consider C27U A74C, for which the nonsense suppression came to 0.0355.
As for G28C C34A C68G A89G, the nonsense suppression is at most 0.026.
With G28C C34A C68G A89U, the nonsense suppression was at most 0.026.
As for G28C G84C, the figure is 0.239.
Take A30U G67A G73U A74G C81A: the nonsense suppression is at most 0.026.
On to A30G G59A G73C, for which the nonsense suppression was at most 0.026.
Turning to G28C A33U C82U A89U, the nonsense suppression is at most 0.026.
As for C29U C64U, the nonsense suppression turned out to be 0.035.
On to A31C C56G, for which the nonsense suppression was at most 0.026.
For A31C G66C G85U, the nonsense suppression is at most 0.026.
For G28U C79U, the nonsense suppression is at most 0.026.
As for C29U A31C C68U C77A, the figure is at most 0.026; as for A30U A31G, 0.25; as for A30U A31U, 0.035.
As for A30C A60U U63A G69C, the figure is at most 0.026; as for A30U A89U, 0.0434; as for G28A C81U, 1.2.
With G28U G61C, the nonsense suppression turned out to be 0.321.
For G28U G61U, the nonsense suppression came out at 0.191.
As to G26U G69U C79U, the nonsense suppression is at most 0.026.
In the case of G28A G66C A87U, the nonsense suppression was at most 0.026.
As for C27U A62U, the nonsense suppression worked out at 0.0346.
To C27U A62G belongs at most 0.026; to C29A U57A G73A, at most 0.026; to C29U U71C, 0.0323.
As for A30U G32U C56A U58G, the figure is 1.11; as for C29U A30G A54C C75A, 0.0386.
Regarding A31C G32U, the nonsense suppression was at most 0.026.
For C27U G28A, the nonsense suppression turned out to be 0.0265.
As for C29U C79U G86A, the nonsense suppression is at most 0.026.
To A30C U55A belongs at most 0.026; to C29U U63C G85A, 0.849; to C29A A54U C56U G66C, at most 0.026.
On to C27U U71C C77G, for which the nonsense suppression is at most 0.026.
Turning to C27U, the nonsense suppression turned out to be 0.183.
Turning to A31G C75U, the nonsense suppression stood at 1.05.
As for A31G C75A, the nonsense suppression was determined as 1.06.
For the variant C27G U71G, the nonsense suppression was at most 0.026.
Regarding G28A G67A, the nonsense suppression came out at 0.209.
For the variant A30G C79U, the nonsense suppression was determined as 0.207.
For the variant C27U C75A, the nonsense suppression is 0.641.
As to A31G U57C G78A G86A, the nonsense suppression was at most 0.026.
Turning to C29U C72U, the nonsense suppression was 0.101.
As for A31G G84A, the figure is at most 0.026.
Turning to G28A G66A, the nonsense suppression was found to be 0.152.
To C27G C81G belongs at most 0.026; to C29U A54U, 0.869; to C27A C83G G84C, at most 0.026.
Take G26U A31G A54U U57C G73C: the nonsense suppression is at most 0.026.
In the case of G28C C34U, the nonsense suppression is at most 0.026.
In the case of C27U U55C C56A G88U, the nonsense suppression is at most 0.026.
To G26U A33G G78C G84A belongs at most 0.026.
Turning to C27U U58A G59A, the nonsense suppression was at most 0.026.
Turning to C29U G86C, the nonsense suppression was determined as 0.0331.
A31G U35A: the nonsense suppression worked out at 0.0292.
Take A31G U35C: the nonsense suppression was 0.0321.
Consider C27U G32C, for which the nonsense suppression is at most 0.026.
For the variant A31G C82U, the nonsense suppression came to 0.25.
For C27A G84A G86C, the nonsense suppression was at most 0.026.
Regarding G28C G67A, the nonsense suppression was determined as 0.0635.
Take A30C A54U A60G A74U: the nonsense suppression is at most 0.026.
To A31G G67C G85A belongs at most 0.026; to C29U G65A C81U, 1.14; to C27G A87G, 0.0273.
Consider G26U A31C G65C, for which the nonsense suppression was at most 0.026.
Consider A30G C83A, for which the nonsense suppression was at most 0.026.
As to C27A U55A G85A, the nonsense suppression is at most 0.026.
With A31U A60C C75A, the nonsense suppression was found to be 0.184.
As for A31G C83A, the figure is 0.0481.
On to A31G C83U, for which the nonsense suppression came out at 0.0743.
With C29A A30C, the nonsense suppression was at most 0.026.
C27A A33C G66U: the nonsense suppression was at most 0.026.
Regarding C27G C68G G84A, the nonsense suppression is at most 0.026.
As for G26C U57A A89C, the figure is at most 0.026; as for C29U G32U U57A A62G U63C G69C, at most 0.026; as for C29G U55A, at most 0.026.
C27A G61U G86U: the nonsense suppression was at most 0.026.
Take A31G U71A G73A C77U: the nonsense suppression was at most 0.026.
As for G28C G78C, the figure is at most 0.026; as for G28C G78A, 0.0288.
To C29A C75U belongs 0.0265; to C27G C80U C83A, at most 0.026; to C29G G78A, at most 0.026.
On to G28U C34A A87U, for which the nonsense suppression is at most 0.026.
For A30U G85A, the nonsense suppression is 0.52.
On to A30U G85U, for which the nonsense suppression came out at 0.0315.
With G28C G59A, the nonsense suppression is at most 0.026.
With C27G U57C U58G G66A C68G, the nonsense suppression was at most 0.026.
Regarding A31C A60U C75A, the nonsense suppression was 1.23.
In the case of C29U A60U, the nonsense suppression stood at 1.18.
Take C29U A60G: the nonsense suppression came to 0.114.
Take A30G A89C: the nonsense suppression came out at 0.0603.
As for A30G A89U, the figure is 0.0271; as for G28A G84A, at most 0.026; as for A31C A60U, 0.222.
For C29U U76A G84U, the nonsense suppression was at most 0.026.
As for C27U A54U, the figure is 0.104; as for C27U A54C, 0.0314; as for A31G C79U, 0.77.
Take A30G G73A C75A: the nonsense suppression stood at 0.318.
For C27U U63C, the nonsense suppression was 0.0314.
Consider C27U U58A, for which the nonsense suppression is at most 0.026.
Regarding G28A U35G G65U G73A C80U, the nonsense suppression was at most 0.026.
For G28A C75G, the nonsense suppression turned out to be 1.02.
As for A31C U76G, the figure is at most 0.026; as for G26U U71G G85U, at most 0.026; as for G28U A60C, 0.669.
C27G G73C: the nonsense suppression is at most 0.026.
For the variant A30U U58A, the nonsense suppression was found to be 0.89.
In the case of C27A U35C G66C G88C, the nonsense suppression was at most 0.026.
Take C29U C68U: the nonsense suppression came out at 0.272.
To C27G A33U C34G C83G G85A belongs at most 0.026; to G26C U63G, at most 0.026.
As for A31G A54C, the figure is 0.0977.
As for A31G A54U, the figure is 0.627; as for C29G U58A, at most 0.026.
Turning to A30U A60G, the nonsense suppression was 0.27.
On to A30U A60U, for which the nonsense suppression came out at 0.769.
As for C29U U57A U63G, the nonsense suppression is at most 0.026.
For the variant G28A A31G G73C, the nonsense suppression is at most 0.026.
With A30G C75U, the nonsense suppression is 1.19.
To C27U A30U G85C belongs at most 0.026; to C27G C77G, at most 0.026.
With C27A G59U, the nonsense suppression was at most 0.026.
For the variant A30G C64U, the nonsense suppression is 0.0605.
For the variant G28C U57A, the nonsense suppression was 0.0447.
For the variant G28C U57C, the nonsense suppression stood at 0.0349.
For the variant C27G U55A A60C, the nonsense suppression stood at 0.809.
